Bioassay records: PubChem BioAssay, Sanford-Burnham Center for Chemical Genomics
Rpn11 inh – inhibitors of human proteasome Rpn11; human 26S proteasome, Ub4-pepOG fluorescence polarization; 20S core pre-blocked with epoxomicin; inhibition, % at 20 µM; hit rate 0.59% among 360,000;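 active = inhibition at 20 µM, scaled to each plate's controls, above about 33%, limit read from the data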
Scp-1 inhibitor – blocks human Scp-1 phosphatase activity; Recombinant Scp1, phosphopeptide, malachite green phosphate absorbance; inhibition, % at 20 µM; hit rate 0.88% among 340,000; AID 493091;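 active = inhibition above about 50% at 20 µM, limit read from the data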;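 also: plate controls were DMSO wells with enzyme for no effect and wells lacking enzyme for full effect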
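Test system: SCP-1 phosphatase catalytic domain, residues 76-261; measured by: colorimetric phosphate reagent with accelerator and stabiliser, absorbance at 630 nm; timing: enzyme reaction 45 min at room temperature, colour 5 min, stabilisation 30 min; also added: Phosphorylated 17-residue peptide substrate; compound dosing: one concentration, 20 µM, with 1.0% DMSO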
STEP inh – inhibitors of human striatal-enriched phosphatase STEP | hit rate 0.25% among 360,000 | P54829 | recombinant STEP, OMFP fluorogenic substrate, fluorescence | AID 588621 | inhibition, % at 20 µM;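 active = inhibition at 20 µM, scaled per plate between control wells, above about 37%, limit read from the data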;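 also: 0% = DMSO with enzyme and substrate and 100% = substrate only without enzyme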
Target sequence (P54829 whole entry, looked up): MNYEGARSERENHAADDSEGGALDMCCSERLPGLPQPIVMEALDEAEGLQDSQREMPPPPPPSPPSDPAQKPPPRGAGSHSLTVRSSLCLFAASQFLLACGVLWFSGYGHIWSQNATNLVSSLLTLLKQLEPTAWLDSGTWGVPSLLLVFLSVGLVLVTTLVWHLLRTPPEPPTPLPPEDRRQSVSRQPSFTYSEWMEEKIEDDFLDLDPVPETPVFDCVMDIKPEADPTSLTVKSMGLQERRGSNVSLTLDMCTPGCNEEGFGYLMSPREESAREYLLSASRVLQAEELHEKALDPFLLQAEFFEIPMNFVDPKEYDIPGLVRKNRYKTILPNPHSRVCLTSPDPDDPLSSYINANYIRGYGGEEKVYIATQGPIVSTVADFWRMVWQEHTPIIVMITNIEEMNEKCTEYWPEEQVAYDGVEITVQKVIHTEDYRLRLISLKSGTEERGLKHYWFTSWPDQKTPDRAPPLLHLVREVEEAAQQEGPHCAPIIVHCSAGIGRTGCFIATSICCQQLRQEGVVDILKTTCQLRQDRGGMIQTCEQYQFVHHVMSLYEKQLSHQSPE
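System: STEP (striatal-enriched tyrosine phosphatase) enzyme, cell-free; medium: Bis-Tris pH 6.0 buffer with DTT, detergent; dosing: 20 µM, 1% DMSO; times: reaction 20 min, ambient temperature; detection: fluorescence, 480/540 nm; read-out basis: normalized % inhibition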
SUMO1-SIM PPI – modulators of human SUMO1-mediated protein-protein interactions; P63165; SUMO1 binding to a labelled peptide, TR-FRET, 1 h; inhibition, % at 20 µM; hit rate 0.33% among 360,000; in the data active = inhibition above about 37%
LMPTP inh – blocks human LMPTP phosphatase; P24666; recombinant LMPTP-A, OMFP fluorogenic substrate, fluorescence intensity; inhibition, % at 20 µM; hit rate 0.22% among 360,000;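 active = compounds that cut the enzyme signal by at least half of the control window in the single-dose screen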;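 also: plate controls were DMSO wells with enzyme plus substrate for no effect and substrate without enzyme for full effect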
Target sequence (P24666 whole entry, looked up): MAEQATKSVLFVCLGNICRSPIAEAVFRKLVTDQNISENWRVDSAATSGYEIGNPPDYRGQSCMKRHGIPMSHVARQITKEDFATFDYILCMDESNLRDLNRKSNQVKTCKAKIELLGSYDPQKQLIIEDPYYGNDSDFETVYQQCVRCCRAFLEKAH
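Test system – LMPTP-A phosphatase enzyme · Quantity – 0.625 nM LMPTP-A final · Reagent – OMFP substrate, 400 µM final · Dosing – one test concentration per compound, 20 µM, with 3% DMSO overall · Timing – 50 min enzyme reaction at room temperature, protected from light · Detection – fluorescence intensity · Controls – substrate-only low control, DMSO enzyme-plus-substrate high control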
DNMT1 block – blocks human DNA methyltransferase DNMT1; P26358; DNMT1 molecular beacon, Hinp1I cleavage, fluorescence; inhibition (reported as % activation of signal), % at 10 µM; hit rate 0.83% among 360,000; AID 588458; in the data active = inhibition above about 50%
Scp1 confirm – Scp-1 (human) inhibition, single-dose confirmed; shares compounds with Scp-1 inhibitor; recombinant SCP-1 catalytic domain, phosphate release, malachite green absorbance; inhibition, % at 20 µM; hit rate 61% among 2,500;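 also: plate controls were DMSO with enzyme for no effect and buffer wells lacking enzyme for full effect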
MG interference – counter-screen for Scp-1 inhibitors: colorimetric interference. 2,500 tested, under 10 active. shares compounds with Scp-1 inhibitor. AID 540313. apparent inhibition (interference), % at 20 µM. Colorimetric interference counterscreen, malachite green absorbance 630 nm;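 also: compounds added after enzyme reaction finished so only phosphate colour detection is probed; plate controls were DMSO wells with completed Scp-1 reaction for no effect and substrate wells lacking enzyme for full effect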
Scp-1 Tm shift – Scp-1 (human) binding by thermal shift | shares compounds with Scp-1 inhibitor | Recombinant SCP1, Sypro Orange thermal shift Tm | thermal shift relative to vanadate control, % at 40 µM | hit rate 25% among 1,500;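 active = substances whose mean melting-temperature shift, as a percentage of the reference inhibitor's shift, reaches about 5.3%, limit read from the data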;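 also: 0% = Tm of DMSO wells and 100% = Tm with sodium orthovanadate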
Starred values were filed as active, the others as inactive. A selection: hits, their analogues and other compounds. The true share with any hit is near 2.3%.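 The calls were made as follows, unless noted: active = inhibition of at least 30% at 20 µM; inactive = the rest.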

COc1ccc(Cl)c2sc(N(CCN(C)C)C(=O)C3=COCCO3)nc12 was read as Rpn11 inh 0.3, Scp-1 inhibitor 90.6*, STEP inh -0.4, SUMO1-SIM PPI -1.2, LMPTP inh 0.2, DNMT1 block 0.5, Scp1 confirm -13.4 and MG interference -11.7.
`O=S1(=O)NC(CC2=CCCCC2)C2CCCCC2O1` (configuration not stated) gave Rpn11 inh -0.4, Scp-1 inhibitor 50.1*, STEP inh 1.2, SUMO1-SIM PPI 1.0, LMPTP inh 0.7, DNMT1 block 2.8, Scp1 confirm -10.8 and MG interference -15.6.
Screening FC(F)(F)c1nc(-c2ccncc2)ncc1-c1nnnn1-c1ccccc1 returned Rpn11 inh -1.6, Scp-1 inhibitor 78.1*, STEP inh 3.8, SUMO1-SIM PPI -9.7, LMPTP inh -0.1, DNMT1 block 0.5, Scp1 confirm -16.0 and MG interference -12.3.
COc1ccccc1NC(C)=[N+](C)CCNS(=O)(=O)c1ccc(Cl)cc1 was read as Rpn11 inh -0.9, Scp-1 inhibitor 95.7*, STEP inh 0.1, SUMO1-SIM PPI 3.4, LMPTP inh -0.9, DNMT1 block 0.8, Scp1 confirm 80.7*, MG interference -14.8 and Scp-1 Tm shift -9.2.
CC(=O)Nc1ccc(S(=O)(=O)N/N=C/c2ccc(C)o2)cc1 was read as Rpn11 inh -7.0, Scp-1 inhibitor 67.3*, STEP inh 32.8, SUMO1-SIM PPI -1.1, LMPTP inh 13.6, DNMT1 block 28.4, Scp1 confirm 20.5 and MG interference -9.5.
CCC(=O)Nc1ccc(OCC2CCCO2)cc1 (configuration not stated) was read as Rpn11 inh 1.7, Scp-1 inhibitor -3.5, STEP inh -1.7, SUMO1-SIM PPI 12.1, LMPTP inh -0.3 and DNMT1 block -0.3.
For COC(=O)N/N=C/c1cc(N=Nc2ccccc2)ccc1O the results were Rpn11 inh -3.3, Scp-1 inhibitor -14.9, STEP inh -0.6, SUMO1-SIM PPI -4.9, LMPTP inh 3.1 and DNMT1 block 0.6.
O=C(CSc1nc2[nH]ncc2c(=O)[nH]1)Nc1ccccc1F was read as Rpn11 inh -1.5, Scp-1 inhibitor -2.8, STEP inh -3.2, SUMO1-SIM PPI 3.6, LMPTP inh -0.5 and DNMT1 block -3.4.
For Cc1ccc(C(=O)Oc2cccc(NC(=O)c3ccco3)c2)cc1S(=O)(=O)N1CCC(C)CC1 the results were Rpn11 inh 2.5, Scp-1 inhibitor 54.5*, STEP inh 0.1, SUMO1-SIM PPI -0.4, LMPTP inh 3.0, DNMT1 block -6.3, Scp1 confirm -10.5 and MG interference -13.7.
For Cn1ccs/c1=N\C(=O)Nc1cccc(C(F)(F)F)c1 the results were Rpn11 inh -0.2, Scp-1 inhibitor 7.5, STEP inh 0.7, SUMO1-SIM PPI -5.1, LMPTP inh 1.0 and DNMT1 block 5.9.
For COc1ccc(CSCC(=O)N/N=C/c2ccc(OCC(=O)N3CCCCC3)cc2)cc1 the results were Rpn11 inh 2.7, Scp-1 inhibitor 5.7, STEP inh -0.5, SUMO1-SIM PPI -4.6, LMPTP inh -0.8 and DNMT1 block 0.4.
O=C1NC(=Nc2ccccc2)/C(=C/c2ccco2)S1 was read as Rpn11 inh 0.0, Scp-1 inhibitor 3.0, STEP inh 0.5, SUMO1-SIM PPI -9.6, LMPTP inh 1.1 and DNMT1 block 1.3.
CC1CCN(Cc2cc(=O)oc3ccc4ccccc4c23)CC1 was read as Rpn11 inh -4.1, Scp-1 inhibitor -3.6, STEP inh 1.6, SUMO1-SIM PPI -10.0, LMPTP inh 1.3 and DNMT1 block 1.3.
For O=C(CSc1nc(C2CC2)nc2c1cnn2-c1ccccc1)Nc1c[nH]c(=O)[nH]c1=O the results were Rpn11 inh -13.1, Scp-1 inhibitor 13.2, STEP inh 6.0, SUMO1-SIM PPI 8.2, LMPTP inh 8.9 and DNMT1 block 27.4.
Screening CN1CCN(C(=S)NC(=O)c2ccc(Br)cc2)CC1 returned Rpn11 inh -1.5, Scp-1 inhibitor -3.6, STEP inh -4.0, SUMO1-SIM PPI -4.8, LMPTP inh -5.6 and DNMT1 block 2.0.
`C[C@H](CO)N1C[C@H](C)[C@@H](CN(C)Cc2ccccc2)Oc2c(NS(=O)(=O)c3cn(C)cn3)cccc2C1=O` gave Rpn11 inh 4.0, Scp-1 inhibitor 68.9*, STEP inh 1.6, SUMO1-SIM PPI -4.5, LMPTP inh -0.8, DNMT1 block -1.9, Scp1 confirm -4.1 and MG interference -12.9.
`CN(Cc1cnc2nc(N)nc(N)c2n1)c1ccc(C(=O)NC(CCC(=O)O)C(=O)O)cc1` (configuration not stated) gave Rpn11 inh -23.2, Scp-1 inhibitor 61.6*, STEP inh -0.5, SUMO1-SIM PPI 3.9, LMPTP inh 6.1, DNMT1 block 0.3, Scp1 confirm 70.0*, MG interference -6.5 and Scp-1 Tm shift 3.6.
Screening Cc1ccc(C)c(N2CCN(C(=O)c3ccc(CSc4nc5ccncc5[nH]4)cc3)CC2)c1 returned Rpn11 inh 8.5, Scp-1 inhibitor 56.2*, STEP inh -0.2, SUMO1-SIM PPI -1.8, LMPTP inh 27.9, DNMT1 block -3.6, Scp1 confirm -15.7 and MG interference -4.0.
For Cc1ccc(N=C2NC(=O)S/C2=C\c2ccco2)cc1 the results were Rpn11 inh -11.8, Scp-1 inhibitor 97.4*, STEP inh 34.6, SUMO1-SIM PPI -3.2, LMPTP inh 62.8*, DNMT1 block 3.8, Scp1 confirm 56.9*, MG interference -13.1 and Scp-1 Tm shift 3.8.
For Cc1ccc(S(=O)(=O)Nc2csc(C)c2C(=O)O)cc1 the results were Scp-1 inhibitor 60.8*, Scp1 confirm 58.5*, MG interference -4.9 and Scp-1 Tm shift 15.3*.
